Test results: ChEMBL document CHEMBL1157678, “alpha-Glucosidase inhibitory antihyperglycemic activity of substituted chromenone derivatives” (Bioorg Med Chem, 2010)
Calls of active or inactive are those of the source. The calls are words filed in the database; no cut-off is given here.

Key:
[1] = Inhibition of rat intestinal alpha-glucosidase after 5 mins by spectrophotometry
Method in brief: (§1)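 Enzyme source was the supernatant of sonicated rat intestinal homogenate after centrifugation. Sample (5 mg/mL DMSO stock) in 100 mM phosphate buffer pH 6.8 was preincubated with enzyme for 5 min, then 5 mM p-nitrophenyl-α-D-glucopyranoside added. p-Nitrophenol was read at 405 nm 5 min later, with substrate-free blanks and a DMSO control. Inhibition (%) = (1 − B/A) × 100; IC50 by logarithmic regression.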

[2] = species: Rattus norvegicus; assay: Inhibition of rat intestinal alpha-glucosidase at 100 ug/mL after 5 mins by spectrophotometry; method in brief: as §1
[3] = test system: Radical scavenging activity; assay: Antioxidant activity assessed as DPPH radical scavenging activity at 25 ug/mL after 30 mins by spectrophotometry; assay type: functional
Method in brief: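 Test sample in DMSO (1 mg/mL stock) was mixed with 0.1 M Tris–HCl pH 7.4 and 0.5 mM DPPH in absolute ethanol. The mixture was shaken and kept in the dark 30 min, then absorbance read at 517 nm. Scavenging (%) = (1 − B/A) × 100 against a control without sample.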

[4] = test system: Rattus norvegicus; assay: Antihyperglycemic activity in overnight fasted starch-induced hyperglycemic Wistar rat assessed as decrease in plasma glucose level at 10 mg/kg, po administered 15 mins before starch challenge measured after 30 to 120 mins by glucose oxidase method; assay type: functional, organism-based; parameters: dose 10 mg/kg
Method in brief: (§2)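 Wistar rats of either sex (195–215 g), housed at 22 °C with a 12 h light/dark cycle, fasted overnight. Test agent suspended in normal saline and given orally by gastric intubation; controls received saline. Soluble starch (2 g/kg in saline) fed 15 min later. Retro-orbital blood was collected into EDTA for plasma glucose at 0–120 min. Plasma glucose AUC by trapezoid formula.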

[5] = test system: Rattus norvegicus; assay: Antihyperglycemic activity in overnight fasted starch-induced hyperglycemic Wistar rat assessed as decrease in plasma glucose level at 100 mg/kg, po administered 15 mins before starch challenge measured after 30 to 120 mins by glucose oxidase method; assay type: functional, organism-based; parameters: dose 100 mg/kg; method in brief: as §2
[6] = species: Rattus norvegicus; assay: Mixed noncompetitive inhibition of rat intestinal alpha-glucosidase at 10.6 uM by Lineweaver-Burke plot analysis
Method in brief: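 Conditions follow the rat intestinal α-glucosidase/p-NPG assay, but Vmax kinetics were recorded over 10 min at 30 s intervals after a 10 s lag following substrate addition. Substrate was used at various dilutions, with or without preincubation of inhibitor. Data were analysed on a Lineweaver–Burk plot.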

IC50 [1] [µM] | inhibition [2] | inhibition [6] | Structure (SMILES) | Activity [3] | Activity [4] | Activity [5]
91 | 77.6% |  | CCOC(=O)c1cc2ccc(O)cc2oc1=O | inactive |  | 
49 | 85.1% |  | CC(=O)c1cc2cc(-c3ccc(N4CCOCC4)cc3)ccc2oc1=O | 20.5% |  | 
37.6 | 66.7% |  | CCOC(=O)c1cc2cc(-c3ccc(F)cc3)ccc2oc1=O | inactive |  | 
186 | 77.1% |  | CCOC(=O)c1cc2cc(-c3ccccc3)ccc2oc1=O | 4.8% |  | 
 |  |  | C[C@H]1O[C@H](O[C@H]2[C@H](O)[C@@H](O)[C@@H](O[C@H]3[C@H](O)[C@@H](O)C(O)O[C@@H]3CO)O[C@@H]2CO)[C@H](O)[C@@H](O)[C@@H]1N[C@H]1C=C(CO)[C@@H](O)[C@H](O)[C@H]1O (some centres undefined) |  | Active | 
 | 31.9% |  | CC(=O)c1cc2cc(Br)ccc2oc1=O | 1.52% |  | 
 | inactive |  | CC(=O)c1cc2cc(-c3ccccc3)ccc2oc1=O | 19.6% |  | 
112 | 65.9% |  | CCOC(=O)c1cc2cc(-c3ccc(C)cc3)ccc2oc1=O | inactive |  | 
40.5 | 80.4% |  | CCOC(=O)c1cc2cc(-c3cncnc3)ccc2oc1=O | inactive |  | 
 | 53.2% |  | CC(=O)c1cc2ccccc2oc1=O | 0.83% |  | 
 | 47% |  | CCOC(=O)c1cc2ccccc2oc1=O | 1.82% |  | 
53.1 | 74.3% |  | CC(=O)c1cc2cc(-c3ccc(F)cc3)ccc2oc1=O | 15.6% |  | 
37.2 | 83.5% |  | CC(=O)c1cc2cc(-c3cncnc3)ccc2oc1=O | inactive |  | 
105 | 76.9% |  | CCOC(=O)c1cc2cc(-c3ccc(OC)nc3)ccc2oc1=O | inactive |  | 
44.5 | 93.1% |  | COc1ccc(-c2ccc3oc(=O)c(C#N)c(C)c3c2)cn1 | 35% |  | 
52.9 | 95.5% |  | Cc1c(C#N)c(=O)oc2ccc(-c3ccccc3)cc12 | 10.4% |  | 
52.2 | 70% |  | O=C(c1ccccc1)c1cc2cc(-c3ccccc3)ccc2oc1=O | 2.45% |  | 
96.4 | 76.9% |  | CC(=O)c1cc2cc(-c3ccc(Cl)cc3)ccc2oc1=O | 12.5% |  | 
68.7 | 72.7% |  | Cc1c(O)ccc2c(CCl)cc(=O)oc12 | 28.5% |  | 
58.1 | 96.4% |  | CC(=O)c1cc2cc(-c3cccnc3)ccc2oc1=O | 3.72% |  | 
 | 44.4% |  | O=C(c1ccccc1)c1cc2ccccc2oc1=O | 30.8% |  | 
28.2 | 86% | Active | COc1ccc(-c2ccc3oc(=O)c(C(C)=O)cc3c2)cn1 | inactive |  | Active
128 | 77.8% |  | Cc1c(Cl)c(=O)oc2cc(O)ccc12 | 20.8% |  | 
243 | 78.3% |  | O=c1cc(CCl)c2ccc(O)cc2o1 | 1.32% |  | 
 | 53.7% |  | O=C(c1ccccc1)c1cc2ccc(O)cc2oc1=O | inactive |  | 
52.6 | 86.5% |  | CC(=O)c1cc2cc(-c3ccc(C)cc3)ccc2oc1=O | inactive |  | 
 | 18.1% |  | O=C(c1ccccc1)c1cc2cc(Br)ccc2oc1=O | 2.22% |  | 
